Experimental data: article PMC5033602 (Investigative Ophthalmology & Visual Science, 2016)
Entries after “also recorded” stand apart in the source; their conditions may differ.

How the values were obtained:
human recombinant 5-LOX = assay: Peptide-affinity chromatography, human recombinant 5-LOX; format: binding; details: 0.1 M sodium phosphate, 0.1% NP-40, Western blot
Summary of the method: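 Human recombinant 5-LOX (300 ng) was incubated with P1-peptide agarose (0.4 nmol) in 0.1 M sodium phosphate and 0.1% NP-40 containing 25–250 mM NaCl, with gentle rotation at 4°C (1.5 h per general method). Agarose without peptide at 50 mM NaCl served as control resin. After extensive washes, bound protein was eluted in SDS-PAGE sample buffer and detected by anti-5-LOX Western blot (1:10,000) with chemiluminescence on film.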

ARPE-19 cells [1] = assay: Cell viability; format: cell-based, human
Summary of the method: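 ARPE-19 cells (passages 27–40; DMEM/F-12, 10% FBS, 37°C, 5% CO₂) were plated at 2 × 10⁴ cells/well and grown to confluence (72 h). After 8 h starvation in 0.5% serum, cells received increasing H₂O₂ plus TNF-α (10 ng/mL), with or without test peptide, for 16 h. Relative live-cell numbers came from intracellular ATP luminescence; each point is the mean of duplicate wells.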

primary pig RPE cells [2] = assay: Cell viability; format: cell-based
Summary of the method: (§1)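 Primary pig RPE cultures plated at 2 × 10⁴ cells/well (96-well) and grown to confluence (72 h), then exposed to H₂O₂ with TNF-α (10 ng/mL) and test peptide for the indicated time. Live cells were measured as intracellular ATP luminescence (CellTiter-Glo) and dead cells as dead-cell protease luminescence (CytoTox-Glo), with lysis reagent added for total-cell signal. Relative cell numbers are from duplicate wells.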

ARPE-19 cells [3] = assay: Pyknotic nuclei counting; format: cell-based, human; details: 600 μM H2O2, 16 hours, Hoechst stain
Summary of the method: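 ARPE-19 cells were serum-starved, then treated with 600 μM H₂O₂ and test peptide together for 16 h. Cells were fixed in methanol (15 min, RT) and stained with 5 μM Hoechst in PBS (15 min, RT). Five random fields per well were imaged, and pyknotic nuclei were counted as a percentage of total cells.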

ARPE-19 cells [4] = assay: Cell death; format: cell-based, human
Summary of the method: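 ARPE-19 cells (passages 27–40) grown in DMEM/F-12 with 10% FBS at 37°C, 5% CO₂, plated at 2 × 10⁴ cells/well (96-well) and cultured to confluency (72 h). Serum-starved 8 h in 0.5% serum, then exposed 16 h to H₂O₂ (600 μM for scrambled-control comparison) plus TNF-α (10 ng/mL) with test peptides. Dead-cell protease activity read by CytoTox-Glo; duplicate wells ± SD.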

primary pig RPE cells [5] = assay: Cell death; format: cell-based; details: for Cell death under oxidative stress: pig RPE
Summary of the method: as §1

[6] = tested on: LTB4 (5-LOX activity) in ARPE-19 cells; assay: Leukotriene B4 ELISA, ARPE-19 medium; format: cell-based, human
[7] = tested on: LTB4 (5-LOX activity) in primary pig RPE cells; assay: Leukotriene B4 ELISA, primary pig RPE medium; format: cell-based; details: 125 μM or 250 μM H2O2/TNF-α
Summary of the method: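 Primary pig RPE cultures received H₂O₂ with TNF-α and test peptide. Medium was collected per well, spun briefly at low speed, and 50 μL was assayed by competitive LTB₄ enzyme immunoassay. Concentration came from an LTB₄ standard curve and was normalized to cell number per well. Duplicate wells per condition, each well measured in triplicate; experiment run twice.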

PEDF = details: peptides from Leu159-Met325 of PEDF-R; cited from earlier work

## P1: L4-derived peptide containing residues Thr^210-Leu^249 of human PEDF-R (TSIQFNLRNLYRLSKALFPPEPLVLREMCKQGYRDGLRFL; UniProt Q96AD5 210-249, looked up, fragment)
Human recombinant 5-LOX; 250 mM NaCl
  Binding of 5-LOX to P1 at 250 mM NaCl: completely abolished
Human recombinant 5-LOX; 25-250 mM NaCl
  Binding of 5-LOX to P1 with increasing ionic strength: with increasing ionic strength the binding decreased
ARPE-19 cells [1]; 600 μM H2O2 plus TNF-α (10 ng/mL), preliminary, data not shown
  Protective effect against H2O2: had protective effects against 600 μM H2O2
ARPE-19 cells [1]; H2O2/TNF-α, ATP live cell biomarker, duplicate wells
  Cell viability under oxidative stress: promoted cell viability; also recorded: increased the ARPE-19 cell viability
Primary pig RPE cells [2]; 125 μM H2O2
  Cell viability under oxidative stress: increased pig RPE cell viability
Primary pig RPE cells [2]; 250 μM H2O2
  Cell numbers (viability) under oxidative stress: did not increase the cell numbers
ARPE-19 cells [3]
  Pyknotic nuclei level: resulted in a decrease of pyknotic nuclei level
ARPE-19 cells [4]; H2O2 (600 μM for SCR comparison), dead cell protease activity
  Number of dead cells under oxidative stress: decreased cell death of RPE cells undergoing oxidative stress; also recorded: decreased the number of dead cells under oxidative stress in a concentration-dependent fashion
ARPE-19 cells [4]; H2O2/TNF-α
  Protection from oxidative stress-induced cell death (summary): protected ARPE-19 and pig primary RPE cells from oxidative stress–induced cell death in a specific and concentration-dependent fashion
Primary pig RPE cells [5]; 125 μM H2O2
  Cell death under oxidative stress: decreased death at 125 μM H2O2
Primary pig RPE cells [5]; 250 μM H2O2
  Cell death under oxidative stress: decreased cell death at 250 μM H2O2
Primary pig RPE cells [5]; pig primary RPE, H2O2/TNF-α
  Protection from oxidative stress-induced cell death (summary): protected ARPE-19 and pig primary RPE cells from oxidative stress–induced cell death in a specific and concentration-dependent fashion
[6]; 600 μM H2O2/TNF-α, 20 nM P1
  LTB4 level under oxidative stress: decreased LTB4 to basal levels
[6]; 750 μM H2O2/TNF-α
  LTB4 level under oxidative stress: only partially diminished LTB4
[7]
  LTB4 level under oxidative stress: decreased LTB4 levels in primary pig RPE cells treated at 125 μM or 250 μM H2O2/TNF-α in a concentration-dependent fashion
PEDF
  PEDF-binding affinity: retain the PEDF-binding affinity of PEDF-R
